In general, inhibition refers to the relative decrease from the control value, in per cent. Usually IC50 stands for the point on the concentration scale where inhibition reaches its midpoint.

The text below walks through data of ChEMBL document CHEMBL4052782, “Neuropathic pain-alleviating effects of pyrazole-conjugated arylsulfonamides as 5-HT6 receptor antagonists” (Bioorg Med Chem Lett, 2017).

Data set [1] relates to Rattus norvegicus. As to the kind of experiment: Antineuropathic pain activity in rat spinal nerve ligation model assessed as effect on mechanical allodynia by measuring frequency of paw withdrawal at 100 mg/kg, po measured up to 3 hrs. In kind it is functional, organism-based. The method in brief:
(§1)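 Rats with spinal nerve ligation neuropathic injury, dosed orally at 100 mg/kg (n = 3–6 per group). Allodynia tested before injury, before dosing (post-injury day 14), and 1, 3 and 5 h after dosing. Values compared with pre-administration values by paired t-test, P < 0.05.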

Data set [2] addresses T1, 5-hydroxytryptamine receptor 6 (Homo sapiens, UniProt P50406). As to the kind of experiment: Inhibition of ligand binding to human 5-HT6R at 10 uM relative to control.
For data set [3], the target named is T1, 5-hydroxytryptamine receptor 6. As to the kind of experiment: Antagonist activity at human 5-HT6R expressed in human HeLa cells assessed as inhibition of 5-HT-induced cAMP levels pre-treated for 10 mins before 30 mins stimulation with 5-HT by D2-dye based HTRF assay. In kind it is functional, cell-based. The method in brief: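 HeLa cells stably expressing human 5-HT6 receptor, kept at 37°C in 5% CO2/95% air, suspended in PBS with 2 mM IBMX. Compound pretreatment 10 min, then 100 nM 5-HT stimulation 30 min. d2-labelled cAMP and cryptate-labelled anti-cAMP antibody added, 1 h at room temperature. Fluorescence read at 314 nm excitation, 668 and 620 nm emission.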
A general note: cAMP levels reflect the balance of adenylyl cyclase and phosphodiesterase activity.

The test system of data set [4] is Rattus norvegicus. As to the kind of experiment: Antineuropathic pain activity in rat spinal nerve ligation model assessed as effect on cold allodynia by measuring paw withdrawal response at 100 mg/kg, po measured up to 5 hrs. In kind it is functional, organism-based. The essentials: as §1
Another data set concerns the target CYP3A4 (Homo sapiens, UniProt P08684). As to the kind of experiment: Inhibition of recombinant human CYP3A4 expressed in baculosomes assessed as remaining activity at 10 uM preincubated for 10 mins followed by Vivid CYP450 substrate addition in presence of NADP+ by fluorescence assay relative to ketoconazole. In kind it is ADME. The settings on record: probe Vivid CYP450 substrate, read-out: Activity. The method in brief:
(§2)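 Remaining percent CYP activity measured at 10 µM test concentration. Values are means ± SD of triplicate experiments.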

Another data set concerns the target CYP2D6 (Homo sapiens, UniProt P10635). As to the kind of experiment: Inhibition of recombinant human CYP2D6 expressed in baculosomes assessed as remaining activity at 10 uM preincubated for 10 mins followed by Vivid substrate addition in presence of NADP+ by fluorescence assay relative to […]. It counts as ADME. The settings on record: probe Vivid substrate, read-out: Activity. The method in brief:
as §2

Data set [5] has as its system Rattus norvegicus. As to the kind of experiment: Poteny index, ratio of gabapentin to test compound antineuropathic pain activity in rat spinal nerve ligation model assessed as effect on mechanical allodynia by measuring frequency of paw withdrawal at 100 mg/kg, po. In kind it is functional.
For the next data set, the target named is CYP2C9 (Homo sapiens, UniProt P08684). As to the kind of experiment: Inhibition of recombinant human CYP2C9 expressed in baculosomes assessed as remaining activity at 10 uM preincubated for 10 mins followed by Vivid CYP450 substrate addition in presence of NADP+ by fluorescence assay relative to miconazole. It counts as ADME. The settings on record: probe Vivid CYP450 substrate, read-out: Activity. The essentials: as §2
CYP2C9, sequence (P08684 whole entry): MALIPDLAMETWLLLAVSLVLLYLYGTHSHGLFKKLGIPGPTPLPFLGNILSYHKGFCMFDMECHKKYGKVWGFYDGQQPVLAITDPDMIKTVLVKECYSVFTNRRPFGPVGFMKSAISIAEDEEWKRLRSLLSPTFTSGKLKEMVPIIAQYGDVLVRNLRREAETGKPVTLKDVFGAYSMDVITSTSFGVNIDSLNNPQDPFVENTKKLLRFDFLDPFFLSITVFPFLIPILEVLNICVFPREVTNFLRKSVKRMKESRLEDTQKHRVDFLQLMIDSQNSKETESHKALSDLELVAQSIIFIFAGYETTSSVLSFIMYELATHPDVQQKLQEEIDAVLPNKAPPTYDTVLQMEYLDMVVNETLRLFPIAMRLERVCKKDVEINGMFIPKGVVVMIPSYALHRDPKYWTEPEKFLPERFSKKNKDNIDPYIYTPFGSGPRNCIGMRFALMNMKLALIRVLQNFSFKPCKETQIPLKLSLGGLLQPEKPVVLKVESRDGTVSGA

The target in data set [6] is Voltage-gated inwardly rectifying potassium channel KCNH2 (Homo sapiens, UniProt Q12809). As to the kind of experiment: Inhibition of human ERG expressed in CHOK1 cells by patch clamp method. For orientation: In patch-clamp work, channel activity is measured electrically.
Voltage-gated inwardly rectifying potassium channel KCNH2, sequence (Q12809 whole entry): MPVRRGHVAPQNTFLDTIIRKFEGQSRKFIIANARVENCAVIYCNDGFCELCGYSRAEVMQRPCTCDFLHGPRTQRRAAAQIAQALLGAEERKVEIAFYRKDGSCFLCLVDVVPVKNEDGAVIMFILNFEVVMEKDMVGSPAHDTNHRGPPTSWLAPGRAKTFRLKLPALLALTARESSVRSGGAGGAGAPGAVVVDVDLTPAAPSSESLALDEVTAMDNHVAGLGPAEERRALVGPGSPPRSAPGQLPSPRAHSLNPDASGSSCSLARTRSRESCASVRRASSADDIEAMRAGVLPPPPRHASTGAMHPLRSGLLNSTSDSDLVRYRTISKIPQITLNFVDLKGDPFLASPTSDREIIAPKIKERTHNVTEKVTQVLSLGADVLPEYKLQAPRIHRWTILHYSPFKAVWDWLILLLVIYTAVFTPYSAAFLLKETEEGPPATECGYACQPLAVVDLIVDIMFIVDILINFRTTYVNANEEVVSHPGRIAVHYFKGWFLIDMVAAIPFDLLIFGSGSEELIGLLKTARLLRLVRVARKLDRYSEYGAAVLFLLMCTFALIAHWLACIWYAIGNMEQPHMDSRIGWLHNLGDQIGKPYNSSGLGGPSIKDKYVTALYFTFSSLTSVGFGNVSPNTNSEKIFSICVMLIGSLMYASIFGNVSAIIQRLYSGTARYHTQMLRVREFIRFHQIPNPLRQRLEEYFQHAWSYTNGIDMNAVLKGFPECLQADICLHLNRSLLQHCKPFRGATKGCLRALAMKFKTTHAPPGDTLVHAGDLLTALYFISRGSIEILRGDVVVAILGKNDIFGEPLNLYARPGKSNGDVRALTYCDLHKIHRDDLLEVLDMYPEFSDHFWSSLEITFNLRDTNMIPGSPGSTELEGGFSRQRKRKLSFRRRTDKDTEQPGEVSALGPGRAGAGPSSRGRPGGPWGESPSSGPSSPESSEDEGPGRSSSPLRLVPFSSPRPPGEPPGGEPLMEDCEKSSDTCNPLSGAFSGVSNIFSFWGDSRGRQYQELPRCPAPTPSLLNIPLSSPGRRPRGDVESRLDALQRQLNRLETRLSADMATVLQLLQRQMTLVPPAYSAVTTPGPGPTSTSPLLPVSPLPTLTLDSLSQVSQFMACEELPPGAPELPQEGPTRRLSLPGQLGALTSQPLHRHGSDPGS

Calls of active or inactive are those of the source. The rule behind the calls is not given here.

T1 sequence (P50406 whole entry): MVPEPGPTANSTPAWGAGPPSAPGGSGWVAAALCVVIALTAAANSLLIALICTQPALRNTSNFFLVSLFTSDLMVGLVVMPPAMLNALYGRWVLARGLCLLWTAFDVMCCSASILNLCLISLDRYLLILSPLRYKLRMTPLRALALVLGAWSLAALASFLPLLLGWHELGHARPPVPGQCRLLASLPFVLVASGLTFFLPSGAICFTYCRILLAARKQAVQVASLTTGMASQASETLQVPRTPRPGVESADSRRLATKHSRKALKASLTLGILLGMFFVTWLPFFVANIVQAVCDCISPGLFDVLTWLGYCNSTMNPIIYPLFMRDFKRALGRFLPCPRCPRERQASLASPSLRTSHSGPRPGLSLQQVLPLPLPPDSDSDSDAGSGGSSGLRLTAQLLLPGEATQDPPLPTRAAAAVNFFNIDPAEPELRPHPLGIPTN
CYP2D6, sequence (P10635 whole entry): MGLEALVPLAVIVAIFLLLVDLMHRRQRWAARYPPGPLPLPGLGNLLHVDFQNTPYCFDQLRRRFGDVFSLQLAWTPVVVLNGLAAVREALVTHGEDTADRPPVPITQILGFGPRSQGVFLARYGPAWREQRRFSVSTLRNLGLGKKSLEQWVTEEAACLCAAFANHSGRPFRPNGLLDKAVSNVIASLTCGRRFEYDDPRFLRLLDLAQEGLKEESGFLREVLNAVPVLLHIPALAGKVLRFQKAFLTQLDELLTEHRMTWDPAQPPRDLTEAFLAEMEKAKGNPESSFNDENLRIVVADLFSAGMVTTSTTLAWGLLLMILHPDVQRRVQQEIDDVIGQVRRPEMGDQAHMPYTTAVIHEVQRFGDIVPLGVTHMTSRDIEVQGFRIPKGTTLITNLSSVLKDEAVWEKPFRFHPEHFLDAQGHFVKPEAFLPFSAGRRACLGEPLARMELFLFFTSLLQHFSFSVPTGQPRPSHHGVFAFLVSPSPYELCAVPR
CYP3A4, sequence (P08684 whole entry): as the sequence (P08684 whole entry) above

For the compound `NCC1(CC(=O)O)CCCCC1`, in the data set on Rattus norvegicus [1], the Activity result was “Active”.
With `Cc1c(Cl)cccc1S(=O)(=O)NCc1cc(CC(C)C)n(-c2ccccc2)n1`, the inhibition in data set [2] came out at 72.3%. In addition, in data set [3], the IC50 amounted to 4010 nM.
As for `CC(C)Cc1cc(CNS(=O)(=O)c2ccccc2)nn1-c1ccccc1`, the inhibition in data set [2] was 11.3%.
For the compound `CC(C)Cc1cc(CNS(=O)(=O)Cc2cccc3ccccc23)nn1-c1ccccc1`, the inhibition in data set [2] is 28.7%.
Turning to `O=C1c2[nH]nc(NS(=O)(=O)c3ccc4ccccc4c3)c2CCN1CC1CCNCC1`, the inhibition in [2] worked out at 94.1%. The IC50 in data set [3] was 310 nM.
`CC(C)Cc1cc(CNS(=O)(=O)c2cccc(F)c2)nn1-c1ccccc1`: in data set [2], the inhibition is 19.5%.
With `CC(C)Cc1cc(CNS(=O)(=O)c2cccc(Cl)c2)nn1-c1ccccc1`, the inhibition in data set [2] is 40.8%. Further, the IC50 in data set [3] came to 10900 nM.
Consider `CC(C)Cc1cc(CNS(=O)(=O)c2cccc3cccnc23)nn1-c1ccccc1`, for which the Activity entry in the data set with Rattus norvegicus [1] was “Active”. For the same compound, the Activity entry in the data set on Rattus norvegicus [4] is “inactive”. For the same compound, the inhibition in data set [2] amounted to 106%. For the same compound, the activity at 10 µM at CYP3A4 came to 52.2%; at CYP2D6, 119%. In addition, the IC50 in [3] stood at 1420 nM.
For `CC(C)Cc1cc(CNS(=O)(=O)Cc2cccc3ccccc23)nn1-c1ccc(F)cc1`, the inhibition in data set [2] was determined as 36.1%.
In the case of `CC(C)Cc1cc(CNS(=O)(=O)c2c(Cl)cccc2Cl)nn1-c1ccccc1`, the inhibition in data set [2] worked out at 59.4%. The IC50 in data set [3] came out at 5650 nM.
In the same order, the values of `CC(C)Cc1cc(CNS(=O)(=O)c2ccc3ccccc3c2)nn1-c1ccccc1` are 67.8% and 3300 nM.
For the compound `CC(C)Cc1cc(CNS(=O)(=O)c2cccc3cccnc23)nn1-c1ccc(F)cc1`, the Ratio with Rattus norvegicus [5] came out at 60. For the same compound, the Activity entry with Rattus norvegicus [1] is “Active”. Also, the activity at 10 µM on CYP2C9 amounted to 3.87%; at CYP3A4, 34.5%; at CYP2D6, 64.8%. The Activity result in the data set with Rattus norvegicus [4] is “inactive”. In addition, the inhibition in data set [2] was 93.4%. Besides, the IC50 in data set [3] is 1780 nM; in [6], 1600 nM.
In the case of `CC(C)Cc1cc(CNS(=O)(=O)c2ccc(C(C)(C)C)cc2)nn1-c1ccccc1`, the inhibition in [2] amounted to 51.1%. In addition, the IC50 in data set [3] was 8780 nM.
As to `CC(C)Cc1cc(CNS(=O)(=O)c2cccc3ccccc23)nn1-c1ccccc1`, the inhibition in [2] is 77.7%. Besides, in data set [3], the IC50 came to 2430 nM.
